# Measured values reported in PubChem BioAssay.
# Calls of active or inactive are those of the source.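 Rule for the calls, unless noted: active = fluorescence slope higher than the sample average by over 3 SD (cut at about -0.22 in these data, passing the limit was not always enough); inactive = the rest.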
# Assays:
# [1] = inhibitors of TNFa-induced NFkB p65 translocation, primary screen, imaging, HUVEC, MLSMR starter and 10KST1 sets (AID 438;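 active = inhibition above 20% together with a positive visual image hit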;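 note: compound added about 3h40 before a 20 min TNFalpha stimulation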;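 for inhibition: signal is the nuclear over cytoplasmic p65 intensity ratio per well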); conditions: HUVEC TNFa-induced p65 nuclear translocation; cell count: measured here: nuclei count (cytotoxicity indicator), at 2.08 µM; inhibition: at 2 µM, stronger effect = higher value, 0% TNFa-plus-vehicle, 100% no-TNFa wells
# [2] = inhibitors of mutant huntingtin aggregation, primary screen, imaging, exon1htt(103Q)mCFP cells, high-content imaging (AID 483;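 active = visual image review flags a hit and inhibition of aggregation exceeds 20%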;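 note: compound exposure lasted 3 days before fixation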;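 for nuclei count: percent of the per-plate median nuclei count of sample wells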); conditions: exon1htt(103Q)mCFP cell line, aggregate imaging, at 2 µM; inhibition of aggregation: stronger effect = higher value; nuclei count: measured here: cell count, toxicity
# [3] = inhibitors of E-selectin induction by TNFa, primary screen, imaging, HUVEC, immunofluorescence, MLSMR starter and 10KST1 sets (AID 487;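 active = visually confirmed hit in the image check and inhibition above 20%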;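 for inhibition: signal is fraction of cell area covered by stained E-selectin grains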;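 for nuclei count: 100% = median nuclei count of all wells on the same plate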); conditions: HUVEC TNFalpha-induced E-selectin immunofluorescence imaging, at 2 µM; inhibition: stronger effect = higher value; nuclei count: measured here: cell number, toxicity
# [4] = target: Voltage-gated potassium channel subunit beta-2 (Rattus norvegicus) (UniProt P62483); assay: KvBeta enzyme negative modulators, primary screen, biochemical, NADPH fluorescence (AID 622); conditions: recombinant KvBeta, 4-cyanobenzaldehyde reduction, at 10 µM, stronger effect = higher value;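 note: slope of raw intensity against log time taken from 70 to 1610 s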
# Chain of Voltage-gated potassium channel subunit beta-2 (Rattus norvegicus) (P62483 whole entry, looked up): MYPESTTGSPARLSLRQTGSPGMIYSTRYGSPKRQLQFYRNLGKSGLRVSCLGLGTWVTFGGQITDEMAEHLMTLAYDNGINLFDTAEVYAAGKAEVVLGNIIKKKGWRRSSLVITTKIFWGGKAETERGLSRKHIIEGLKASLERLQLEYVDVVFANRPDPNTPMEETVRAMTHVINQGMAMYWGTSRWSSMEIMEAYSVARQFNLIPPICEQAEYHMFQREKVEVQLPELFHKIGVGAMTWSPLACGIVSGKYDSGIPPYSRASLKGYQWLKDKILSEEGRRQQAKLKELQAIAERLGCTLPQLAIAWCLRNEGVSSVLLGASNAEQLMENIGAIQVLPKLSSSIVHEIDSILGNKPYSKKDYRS
# [5] = target: Voltage-gated potassium channel subunit beta-2 (Rattus norvegicus) (UniProt P62483); assay: KvBeta positive modulators, primary screen, biochemical, NADPH fluorescence (AID 623;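 active = NADPH fluorescence slope more negative than the mean of all samples by about 3 SD, 99.7% confidence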;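 note: fluorescence intensity change per second fitted from 20 to 320 s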); conditions: Recombinant KvBeta, NADPH fluorescence decrease slope, 10 min; at 10 µM; stronger effect = lower value
# [6] = target: Muscarinic acetylcholine receptor M4 (Homo sapiens) (UniProt P08173); assay: compounds altering M4/GIRK thallium flux, either direction, primary screen, M4 allosteric agonist project, cell-based, HEK293 M4/GIRK, BTC-AM (AID 625;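 active = fluorescence slope after compound addition differing from the mean of all tested samples at 99.7% confidence, mostly higher but some lower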;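 note: thallium influx through GIRK channels coupled to M4 in HEK293 cells with BTC-AM dye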); conditions: at 10 µM, actives lie on both sides
# Chain of Muscarinic acetylcholine receptor M4 (Homo sapiens) (P08173 whole entry, looked up): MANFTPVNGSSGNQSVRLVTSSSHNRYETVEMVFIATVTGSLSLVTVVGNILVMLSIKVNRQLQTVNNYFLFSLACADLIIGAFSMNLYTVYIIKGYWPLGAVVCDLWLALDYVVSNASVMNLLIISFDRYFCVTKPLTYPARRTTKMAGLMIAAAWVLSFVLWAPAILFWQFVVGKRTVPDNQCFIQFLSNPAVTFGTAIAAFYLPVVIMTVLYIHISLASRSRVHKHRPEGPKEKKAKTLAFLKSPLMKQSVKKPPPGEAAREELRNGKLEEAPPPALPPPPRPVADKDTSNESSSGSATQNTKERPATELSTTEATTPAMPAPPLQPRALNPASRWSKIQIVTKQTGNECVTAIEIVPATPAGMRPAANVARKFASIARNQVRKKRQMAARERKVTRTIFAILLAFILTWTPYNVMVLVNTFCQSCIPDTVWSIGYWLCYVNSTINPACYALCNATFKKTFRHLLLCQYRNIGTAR
# How it was run: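 System: HEK293 cells with M4 receptor and GIRK channels | Incubation: Cells overnight at 37 °C, BTC-AM loading 1 h, reads 2 min total | Technique: Kinetic BTC-AM fluorescence sampled at 1 Hz, 10 s pre-addition baseline | Measure: Post-addition slope, 15–24 s, of baseline-normalized fluorescence | Control set: Carbachol positive, DMSO negative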
# [7] = inhibitors of Sendai virus-induced IRF3 signaling, primary screen, TLR/RLR signaling modifier project, cell-based, Sendai virus stimulus, luciferase, 10K MLSCN set (AID 602276;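 active = inhibition at or above 50% at 10 µM; inactive = inhibition below 50%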;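 note: firefly luciferase from ISG56 promoter only with Renilla not read in this screen; 0% = Sendai virus plus DMSO and 100% = medium plus DMSO without virus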); conditions: HEK293 RL24 IRF3 luciferase reporter, at 10 µM, stronger effect = higher value
# [8] = inhibitors of poly I:C-induced TLR3 signaling, primary screen, cell-based, poly I:C stimulus, luciferase, 10K MLSCN set (AID 602277;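 active = inhibition of the reporter signal at or above 50%; inactive = inhibition below 50%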); conditions: HEK293-TLR3 RL24 IRF3 luciferase reporter, at 10 µM, stronger effect = higher value
Compound,cell count [1],inhibition [1],inhibition of aggregation [2],nuclei count [2] [%],inhibition [3],nuclei count [3] [%],fluorescence slope [4],NADPH fluorescence slope [5],fluorescence slope [6],inhibition [7],inhibition [8]
COC(=O)C1CCN(C(=O)CSc2nnc(-c3ccncc3)o2)CC1,682,-6.4% (inactive),22.4% (inactive),59.8,-9.5% (inactive),109,-0.57 (inactive),-5.5e-05 (inactive),0.0106 (inactive),-9.36% (inactive),-15.6% (inactive)
O=C1c2ccccc2C(O)(Cc2ccccc2)N1Cc1ccco1 (centres undefined),425,-2.9% (inactive),-10.1% (inactive),96.8,-110% (inactive),131,-0.554 (inactive),-1.5e-05 (inactive),0.00578 (inactive),8.83% (inactive),21.9% (inactive)
COC(=O)c1cn(C(=O)OC)c2ccccc12,447,-2.7% (inactive),10.2% (inactive),108,-17.8% (inactive),108,-0.593 (inactive),-8.8e-05 (inactive),0.00446 (inactive),13.8% (inactive),10.5% (inactive)
COc1cc(OC)cc(C(=O)N2CCN(C(=O)c3ccc(OC)c(OC)c3)CC2)c1,358,-2% (inactive),-5.3% (inactive),126,-20.6% (inactive),89.3,-0.603 (inactive),3.5e-06 (inactive),0.00572 (inactive),4.07% (inactive),14.7% (inactive)
CC(=O)Nc1ccc(NC(=O)c2ccccc2N(C)S(C)(=O)=O)cc1,408,0.5% (inactive),-2.3% (inactive),111,-46.3% (inactive),94.4,-0.462 (inactive),-5.4e-05 (inactive),0.00563 (inactive),11.7% (inactive),10.8% (inactive)
CCC(=O)Oc1ccc2c(C)cc(=O)oc2c1C,328,3.4% (inactive),-23.4% (inactive),98.2,-42.2% (inactive),108,-0.554 (inactive),-4.5e-05 (inactive),0.00649 (inactive),10.7% (inactive),-2.94% (inactive)
CC(n1cnnn1)C12CC3CC(CC(C3)C1)C2 (centres undefined),555,1.3% (inactive),0.3% (inactive),106,16.7% (inactive),114,-0.495 (inactive),0.000168 (inactive),0.00589 (inactive),16.5% (inactive),32.3% (inactive)
CC(C)(C)C1CCc2c(sc3c2C(=O)NC(c2ccco2)N3)C1 (centres undefined),639,-34.8% (inactive),14.3% (inactive),125,15.7% (inactive),97,-0.506 (inactive),2.4e-05 (inactive),0.00491 (inactive),-39.4% (inactive),-133% (inactive)
Cc1onc(-c2ccccc2)c1C(N)=O,506,-11.2% (inactive),-1.6% (inactive),98.5,-158% (inactive),159,-0.563 (inactive),-6.3e-05 (inactive),0.00641 (inactive),16% (inactive),16.2% (inactive)
COCc1cc(C)nc(SCC(=O)Nc2cccc(C)c2C)c1C#N,578,-25.9% (inactive),-17.5% (inactive),98,-62.6% (inactive),107,-0.432 (inactive),2.4e-05 (inactive),0.0109 (inactive),-2.58% (inactive),38.1% (inactive)
CCC(=O)OC1(C#CCOc2ccc(OC)cc2)CCN(C)CC1,393,-6.5% (inactive),-20.2% (inactive),113,-43.3% (inactive),142,-0.61 (inactive),-2.5e-05 (inactive),0.00292 (inactive),17.8% (inactive),16% (inactive)
CC(=O)Nc1ccc2nc(-c3cccnc3)[nH]c2c1,435,-3.2% (inactive),-1.8% (inactive),106,-9.3% (inactive),116,-0.571 (inactive),1.8e-05 (inactive),0.00606 (inactive),-7.23% (inactive),-16.4% (inactive)
C=CCn1c(SCC(=O)NCC2CCCO2)nnc1C1CCCCC1 (centres undefined),354,-4.5% (inactive),-6% (inactive),110,-33% (inactive),113,-0.573 (inactive),-2.9e-05 (inactive),0.00592 (inactive),11.2% (inactive),17.5% (inactive)
CCOC(=O)N1CCN(S(=O)(=O)c2cc(C)c(C)cc2C)CC1,373,2.8% (inactive),-7.2% (inactive),99.3,-69.5% (inactive),137,-0.459 (inactive),-1.8e-05 (inactive),0.00447 (inactive),13.4% (inactive),20.2% (inactive)
